Laboratory results: ChEMBL document CHEMBL1649124, “Genetic variability among ampC genes from acinetobacter genomic species 3” (Antimicrob Agents Chemother, 2009)

Columns and labels:
Settings in all cases: Acinetobacter pittii
[1] = test system: CO[C@@]1(NC(=O)Cc2cccs2)C(=O)N2C(C(=O)O)=C(COC(N)=O)CS[C@@H]21; assay: (§1) Ratio of Kcat to Km for Acinetobacter genomosp. 3 isolate 103 ADC-16
Procedure, shortened: (§2)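 AmpC genes from AG3 clinical isolates were cloned into pGEX-6P-1 and expressed as GST fusions. The mature enzyme was purified free of GST, giving a 43 kDa SDS-PAGE band of 95% purity. Kinetics were read spectrophotometrically at 25°C in PBS with 20 mg/liter BSA, three repeats. For poor substrates, Km was taken as Ki in competitive assays with Centa as reporter substrate. Vmax came from the Michaelis-Menten equation at six times Km antibiotic.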

[2] = test system: CC(=O)OCC1=C(C(=O)O)N2C(=O)[C@@H](NC(=O)Cc3cccs3)[C@H]2SC1; assay: as §1; procedure, shortened: as §2
[3] = test system: CC(C)(O/N=C(\C(=O)N[C@@H]1C(=O)N2C(C(=O)[O-])=C(C[n+]3ccccc3)CS[C@H]12)c1csc(N)n1)C(=O)O; assay: as §1; procedure, shortened: as §2
[4] = test system: CO/N=C(\C(=O)N[C@@H]1C(=O)N2C(C(=O)O)=C(COC(C)=O)CS[C@H]12)c1csc(N)n1; assay: as §1; procedure, shortened: as §2
[5] = test system: CO/N=C(\C(=O)N[C@@H]1C(=O)N2C(C(=O)O)=C(COC(N)=O)CS[C@H]12)c1ccco1; assay: as §1; procedure, shortened: as §2
[6] = test system: CO[C@@]1(NC(=O)Cc2cccs2)C(=O)N2C(C(=O)O)=C(COC(N)=O)CS[C@@H]21; assay: (§3) Activity of Acinetobacter genomosp. 3 isolate 103 ADC-16; procedure, shortened: as §2
[7] = test system: CC(=O)OCC1=C(C(=O)O)N2C(=O)[C@@H](NC(=O)Cc3cccs3)[C@H]2SC1; assay: as §3; procedure, shortened: as §2
[8] = test system: CC(C)(O/N=C(\C(=O)N[C@@H]1C(=O)N2C(C(=O)[O-])=C(C[n+]3ccccc3)CS[C@H]12)c1csc(N)n1)C(=O)O; assay: as §3; procedure, shortened: as §2
[9] = test system: CO/N=C(\C(=O)N[C@@H]1C(=O)N2C(C(=O)O)=C(COC(C)=O)CS[C@H]12)c1csc(N)n1; assay: as §3; procedure, shortened: as §2
[10] = test system: C[C@H]1[C@H](NC(=O)/C(=N\OC(C)(C)C(=O)O)c2csc(N)n2)C(=O)N1S(=O)(=O)O; assay: as §3; procedure, shortened: as §2
[11] = test system: CO/N=C(\C(=O)N[C@@H]1C(=O)N2C(C(=O)O)=C(COC(N)=O)CS[C@H]12)c1ccco1; assay: as §3; procedure, shortened: as §2
[12] = test system: CO[C@@]1(NC(=O)Cc2cccs2)C(=O)N2C(C(=O)O)=C(COC(N)=O)CS[C@@H]21; assay: (§4) Ratio of Kcat to Km for Acinetobacter genomosp. 3 isolate 195 ADC-18; procedure, shortened: as §2
[13] = test system: CC(=O)OCC1=C(C(=O)O)N2C(=O)[C@@H](NC(=O)Cc3cccs3)[C@H]2SC1; assay: as §4; procedure, shortened: as §2
[14] = test system: CO/N=C(\C(=O)N[C@@H]1C(=O)N2C(C(=O)O)=C(COC(N)=O)CS[C@H]12)c1ccco1; assay: as §4; procedure, shortened: as §2
[15] = test system: CO[C@@]1(NC(=O)Cc2cccs2)C(=O)N2C(C(=O)O)=C(COC(N)=O)CS[C@@H]21; assay: (§5) Activity of Acinetobacter genomosp. 3 isolate 195 ADC-18; procedure, shortened: as §2
[16] = test system: CC(=O)OCC1=C(C(=O)O)N2C(=O)[C@@H](NC(=O)Cc3cccs3)[C@H]2SC1; assay: as §5; procedure, shortened: as §2
[17] = test system: CC(C)(O/N=C(\C(=O)N[C@@H]1C(=O)N2C(C(=O)[O-])=C(C[n+]3ccccc3)CS[C@H]12)c1csc(N)n1)C(=O)O; assay: as §5; procedure, shortened: as §2
[18] = test system: CO/N=C(\C(=O)N[C@@H]1C(=O)N2C(C(=O)O)=C(COC(N)=O)CS[C@H]12)c1ccco1; assay: as §5; procedure, shortened: as §2

Work on “ADC-16 protein (Acinetobacter genomosp. 3) (from UniProt Q0VTR8)” yielded a kcat/Km [1] of 1.88e+06 M⁻¹ s⁻¹, a kcat/Km [2] of 9.92e+06 M⁻¹ s⁻¹ and a kcat/Km [3] of 212000 M⁻¹ s⁻¹. It also gave a kcat/Km [4] of 212000 M⁻¹ s⁻¹, a kcat/Km [5] of 2.34e+06 M⁻¹ s⁻¹ and a Km [6] of 0.18 µM. The kcat [6] was 0.33 s⁻¹, the Km [7] was 139 µM and the kcat [7] was 1380 s⁻¹. It also gave a Km [8] of 110 µM, a kcat [8] of 0.02 s⁻¹ and a Km [9] of 0.32 µM. The kcat [9] was 0.07 s⁻¹, the Km [10] was 3.85 µM and the Km [11] was 0.27 µM. It also gave a kcat [11] of 0.62 s⁻¹.

“ADC-18 protein (Acinetobacter genomosp. 3) (from UniProt Q0VTS0)” showed a kcat/Km [12] of 1.99e+06 M⁻¹ s⁻¹, a kcat/Km [13] of 9.57e+06 M⁻¹ s⁻¹ and a kcat/Km [14] of 1.79e+06 M⁻¹ s⁻¹. For the same substance, the Km [15] was 0.13 µM, the kcat [15] was 0.27 s⁻¹ and the Km [16] was 148 µM. It also gave a kcat [16] of 1420 s⁻¹, a Km [17] of 84 µM and a kcat [17] of 0.02 s⁻¹. The Km [18] was 0.27 µM and the kcat [18] was 0.48 s⁻¹.
